Results as given in the EternaBench riboswitch data.

Test system: MS2 coat protein
Assay: apparent Kd, MS2 coat protein; higher = weaker binding; RNA-MaP array; FMN 200 µM where present
Procedure, shortened: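 Designs on Illumina sequencing-chip clusters, transcribed by stalled E. coli RNA polymerase, were exposed to SNAP-549-labelled MS2 coat protein in doubling steps from 0.7 or 1.5 nM up to 3 µM, without and then with constant ligand. The buffer held 100 mM Tris-HCl pH 7.5, 80 mM KCl, 4 mM MgCl2, BSA, DTT, yeast tRNA and Tween-20. Apparent Kd values are medians of filtered per-cluster binding-curve fits to green signal normalised to red-channel RNA signal and control-cluster median Fmax.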

[1] = designed as: ON switch for flavin mononucleotide, no ligand
[2] = ligand present: flavin mononucleotide, designed as: ON switch for flavin mononucleotide
[3] = designed as: OFF switch for flavin mononucleotide, no ligand
[4] = ligand present: flavin mononucleotide, designed as: OFF switch for flavin mononucleotide

AGCGGAGACAUGAGGAUCACCCAUGUCAGUGCCGGCGAUACCAGAAGGCCCGGCGGGCCUCGGCGGGAGGAUAUGGGUUCAACA
apparent Kd [1]: 51.8 nM | apparent Kd [2]: 14.9 nM

UGAACUAUGUAGAAGGCCCAUAUUUAUACUUAGGGAGGAUAUACAUGAGGAUCACCCAUGUAUAGAGCAAGUGGACUUGUCACU
apparent Kd [3]: 17.9 nM | apparent Kd [4]: 20.2 nM

CUUUUGUGAGGAUAUCAGUUGUAAAAAAAUAAAAUUACUACUGAGAAGGCACAUGAGGAUCACCCAUGUUCCUC
apparent Kd [3]: 35 nM | apparent Kd [4]: 140 nM

GGUGUCGUAUGAGGAUAUGGUCAGCUUUGCUGACCAGAAGGCAUGUCAAUAGACAUGAGGAUCACCCAUGUAGUAAAGACACCA
apparent Kd [1]: 441 nM | apparent Kd [2]: 43.4 nM

GCGCGAAGCUAGGAUAUGGGAGCCGAAAGGCUCCCAGAAGGAGCCACAUGAGGAUCACCCAUGUGGUGAUCCUG
apparent Kd [3]: 18.6 nM | apparent Kd [4]: 38.6 nM

AAAAGACAUGAGGAUCACCCAUGUCAAGACGUGGGAGGAUAUGUAUGGAAACCAGACUGUACAGAAGGCCUCUGUC
apparent Kd [1]: 57 nM | apparent Kd [2]: 70.5 nM

CAGCGGUGAGGAUAUACGUAGGUACAGAUCUGUGUGUUCCUACAUGAGGAUCACCCAUGUAGAAGGCAUGGCUG
apparent Kd [3]: 43 nM | apparent Kd [4]: 140 nM

AGGAAGUGAGGAUAUGCAGUGGCUAGUAGACGCUAGCACUUGUAGAAGGCACAUGAGGAUCACCCAUGUUUAAA
apparent Kd [3]: 31.9 nM | apparent Kd [4]: 36.9 nM

AAAAAACAUGAGGAUCACCCAUGUGAGGAUAUCACUAGUCAGUCCUCGGAGUGAGUUCUGAGAAGGCACAUAAA
apparent Kd [3]: 118 nM | apparent Kd [4]: 106 nM

GGGUACAUCGGAGGAUAUCAUGUAAAUACAUGAGGAUCACCCAUGUCGAUGGAGUCAUCGGAGAUUGAGAAGGCCGAUGUACCG
apparent Kd [1]: 14 nM | apparent Kd [2]: 5.75 nM

UUACUAUUACAGAAGGCUAAAUAAUAUAUAAAUGGAGGAUAUGUAACAUGAGGAUCACCCAUGUUUCACCCACAUGAGGAUCAC
apparent Kd [3]: 8.45 nM | apparent Kd [4]: 23.8 nM

AGGAAGUCAGGAUAUGCUGCUCGUCACUUGCGUGAUGAGUAGCAGAAGGGACAUGAGGAUCACCCAUGUAAAAA
apparent Kd [3]: 52.6 nM | apparent Kd [4]: 57.9 nM

GAAGCAGAUCAGAAGGACAACGUAGUUUCUGGCUUGGUGGCCCUCGUUUGUAGGAUAUGAUCUAACAUGAGGAUCACCCAUGUG
apparent Kd [1]: 53.2 nM | apparent Kd [2]: 11.7 nM

GGAUCGAAAGUGAGGAUAUGCUGGUCCUUGGAUCAGCAGAAGGCACAUGAGGAUCACCCAUGUGUUCCCGGUCC
apparent Kd [3]: 19.7 nM | apparent Kd [4]: 99.8 nM

UGGUCAUGAUCAGGAUAUUAACAUGGGCUACAUUAAGAAGGGAUAGUGAGAUACGAACUGAACAUGAGGAUCACCCAUGUUGUU
apparent Kd [1]: 240 nM | apparent Kd [2]: 104 nM

AAUUUAAUACAUGAGGAUCACCCAUGUAAAUUAAUUAAGAUCUAGGAUAUCAGCUCGAAUAGAGCUGAGAAGGAGAUCACAUGU
apparent Kd [1]: 17.4 nM | apparent Kd [2]: 15.1 nM

GUUUUUGCAUGAGGAUAUGCUCGCAUUUCAAGAGCAGAAGGUAUUUCUUUUGACAUGAGGAUCACCCAUGUAUUUAUCAUUGAA
apparent Kd [1]: 21 nM | apparent Kd [2]: 18.9 nM

ACCGUGUCAGGAUAUCCUGCUGUGCGGACUCUGUCUUCACGGGAGAAGGGACAUGAGGAUCACCCAUGUUUGAG
apparent Kd [3]: 20.2 nM | apparent Kd [4]: 25.4 nM

AAAAGGCUAGGAUAUACCAGUGGGUGUAAGAACUCAAAUUUACAUGAGGAUCACCCAUGUAGAAGGAGUAAAAU
apparent Kd [3]: 20.4 nM | apparent Kd [4]: 30.2 nM

AUACGGGCCCAGAAGGUGCCAGCGAGAGCUGCACAUGAGGAUCACCCAUGUUGUCGGUGACGACGCAAGGAUAUGGGCCCGUAU
apparent Kd [1]: 23.4 nM | apparent Kd [2]: 6.63 nM

UUUUAACAUGAGGAUCACCCAUGUGAGGAUAUCGAAAUUUAUAUUUAUAUUAAUAAAUCGAGAAGGCACAUUUU
apparent Kd [3]: 117 nM | apparent Kd [4]: 117 nM

GCCAUCGCAUGAGGAUAUGCUCCGGUUUCCGGAGCAGAAGGCAUGUCAUAAAACAUGAGGAUCACCCAUGUAGUUAAGAUGGCA
apparent Kd [1]: 8.86 nM | apparent Kd [2]: 5.18 nM

GUCAGCUCGUGAGGAUAUACAUGUGCUGGAAACAGCAUUAUAUUUUUCACAUGAGGAUCACCCAUGUAGAAGGCACGAGCUGAU
apparent Kd [3]: 16.3 nM | apparent Kd [4]: 27 nM

CGUGUUCCACAGAAGGCAUGGGACACAUGAGGAUCACCCAUGUCACUGAUGAGGAUAUGUAAAAGGAGCGAGGUGCAAGAAUAG
apparent Kd [1]: 158 nM | apparent Kd [2]: 23.7 nM

GUGGUCAGACAUGAGGAUCACCCAUGUGGAAUAAAUAACAGACAGGAUAUAUAAUAUAGGAUAUAGUAGAAGGGUCGAUUGGUG
apparent Kd [1]: 81.9 nM | apparent Kd [2]: 85.8 nM

UGGUACUAGGGAGGAUAUGGGAAGAUACAUGAGGAUCACCCAUGUUUGAGAAUGCCGAGAGGCAACUAGAAGGCCCUAGUACCU
apparent Kd [1]: 430 nM | apparent Kd [2]: 18.1 nM

ACAUGAGGAUCACCCAUGUGAACAUAGGAUAUUGGUGAUCAGGCAUGUUAUACAGGAUAUGUCUGCGAGAAGGGUGCACGUUGC
apparent Kd [1]: 524 nM | apparent Kd [2]: 412 nM

GCGUUGAUGUAGAAGGUACAUGAAUAUAUUUAAUACCUCAAGUAACAUGAGGAUCACCCAUGUAGUAAGGAUAUACAUGAACGC
apparent Kd [1]: 88.6 nM | apparent Kd [2]: 56.1 nM

UCACGGUAUGUAGGAUAUGCAUAGCAUUGCUAUGCAGAAGGACAUGAGGAUCACCCAUGUAUGUAUUCCAUACUAAUCCCGUGC
apparent Kd [3]: 6.01 nM | apparent Kd [4]: 6.03 nM

UAUAUAUAGUAAGGAUAUGUAUAAAUUUUAUAAACAGAAGGUACUGACAUGAGGAUCACCCAUGUUUUAGUGUGGGCAUGUAGA
apparent Kd [3]: 96.2 nM | apparent Kd [4]: 147 nM

CUGGUUGUCGUAGGAUAUGUAGGAUAUUCCUACAUGAGGAUCACCCAUGUUCGCAUGGAAGAAGGACAGAAGGACGAUGACCAG
apparent Kd [1]: 621 nM | apparent Kd [2]: 24.9 nM

UAUUUUUAUGUAAGGAUAUGGGUUUGGUUGCGGGCUUAGAAGGUACAUGAGGAUCACCCAUGUAUUUUGUGCGU
apparent Kd [3]: 16.9 nM | apparent Kd [4]: 18.3 nM

CGUCCACAUGAGGAUCACCCAUGUGAGGAUAUCGAUGUCCCAGGGCGGGUGCGGGACUCGAGAAGGCACUAGGU
apparent Kd [3]: 32.7 nM | apparent Kd [4]: 93.6 nM

CCAGAGGUCACAGGAUAUGACUUGUCCAAUUAGUCAGAAGGGUGAAUCACAUUAUGUAUACAUGAGGAUCACCCAUGUCCUACG
apparent Kd [1]: 214 nM | apparent Kd [2]: 1040 nM

AUAUAUAGUGUGAGGAUAUGCUGGUCCUUGGAUCAGCAGAAGGCACAUGAGGAUCACCCAUGUAGUUUAUUUUA
apparent Kd [3]: 31.7 nM | apparent Kd [4]: 76.7 nM

GCAGCAUCUGCAGGAUAUCAGCACGUGUAGUGCUGAGAAGGGCACAUGAGGAUCACCCAUGUGAUCAAUUAAUAUAGAUGCUGC
apparent Kd [3]: 5.78 nM | apparent Kd [4]: 15.8 nM
